Experimental data as given in ChEMBL document CHEMBL4043192, “The discovery of IDX21437: Design, synthesis and antiviral evaluation of 2'-α-chloro-2'-β-C-methyl branched uridine pronucleotides as potent liver-targeted HCV polymerase inhibitors” (Bioorg Med Chem Lett, 2017).

Experiments:
Liver = test: Dose normalized AUC (0 to 24 hrs) in mouse liver assessed as 2'-C-MeUTP level at 10 mg/kg, po administered as single dose; assay type: ADME, organism-based; conditions: in vivo
Outline: (§1)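 Mice given a single oral 10 mg/kg dose. Triphosphate measured in liver and parent nucleoside in plasma. AUC expressed as dose-normalized AUC (AUC per mg/kg).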

Plasma = test: Dose normalized AUC (0 to 24 hrs) in mouse plasma assessed as 2'-C-MeU level at 10 mg/kg, po administered as single dose; assay type: ADME, organism-based; conditions: in vivo; outline: as §1
[1] = Selectivity index, ratio of CC50 for human Huh-7 cells to EC50 for HCV genotype 1b Con1 expressing NS3 protease
Outline: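 Selectivity index = CC50/EC50. EC50 from a luciferase-read Con1 subgenomic replicon assay in Huh-7 (GS4.1) cells.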

Hepatitis C virus = test: Antiviral activity against HCV genotype 1b Con1 expressing NS3 protease infected in human Huh-7 cells assessed as reduction in viral RNA replication after 72 hrs by luciferase reporter gene assay; assay type: functional, cell-based, Hepacivirus hominis; conditions: genotype 1b Con1, Huh-7, 72 h
[2] = Inhibition of wild-type HCV genotype 1b NS5B RNA dependent RNA polymerase; set-up: species or system Hepatitis C virus subtype 1b
Outline: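 Biochemical assay using wild-type genotype 1b HCV NS5B polymerase. IC50 was derived from percent inhibition versus concentration data.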

[3] = Cytotoxicity against human HuH7 cells assessed as reduction in cell viability; assay type: cell-based, Huh-7

| SMILES | AUC/dose (Liver) | AUC/dose (Plasma) | Ratio CC50/EC50 [1] | EC50 (Hepatitis C virus) | IC50 [2] | CC50 [3] |
| --- | --- | --- | --- | --- | --- | --- |
| CC(C)OC(=O)[C@@H](C)N[P@]1(=O)OC[C@H]2O[C@@H](n3ccc(=O)[nH]c3=O)[C@](C)(Cl)[C@@H]2O1 | 7500 pmol·h/g | 910 pmol·h/mL | >2 | 42300 nM | – | – |
| CCOC(=O)[C@@H](C)N[P@@](=O)(OC[C@H]1O[C@@H](n2ccc(=O)[nH]c2=O)[C@](C)(Cl)[C@@H]1O)Oc1ccccc1 | – | – | >12 | 8140 nM | – | – |
| CC(C)(CO)C(=O)SCCOP(=O)(NCc1ccccc1)OC[C@H]1O[C@@H](n2cnc3c(=O)[nH]c(N)nc32)[C@](C)(O)[C@@H]1O (stereo partly specified) | 275 pmol·h/g | 45 pmol·h/mL | >370 | 203 nM | – | – |
| CCOC(=O)NCC(C)(C)C(=O)SCCO[P@](=O)(NCc1ccccc1)OC[C@H]1O[C@@H](n2ccc(=O)[nH]c2=O)[C@](C)(Cl)[C@@H]1O | – | – | >79 | 1270 nM | – | – |
| CC(C)C[C@H](N[P@](=O)(OC[C@H]1O[C@@H](n2ccc(=O)[nH]c2=O)[C@](C)(Cl)[C@@H]1O)Oc1ccccc1)C(=O)OC(C)C | – | – | >90 | 1110 nM | – | – |
| CC(C)OC(=O)[C@H](C)N[P@](=O)(OC[C@H]1O[C@@H](n2ccc(=O)[nH]c2=O)[C@](C)(Cl)[C@@H]1O)Oc1ccccc1 | 560 pmol·h/g | 1300 pmol·h/mL | >633 | 158 nM | – | – |
| C[C@H](N[P@@](=O)(OC[C@H]1O[C@@H](n2ccc(=O)[nH]c2=O)[C@](C)(Cl)[C@@H]1O)Oc1ccccc1)C(=O)OCc1ccccc1 | 1200 pmol·h/g | 1900 pmol·h/mL | >541 | 185 nM | – | – |
| CCOC(=O)[C@H](CC(C)C)N[P@@](=O)(OC[C@H]1O[C@@H](n2ccc(=O)[nH]c2=O)[C@](C)(Cl)[C@@H]1O)Oc1ccccc1 | 220 pmol·h/g | 940 pmol·h/mL | >40 | 2490 nM | – | – |
| CC(C)OC(=O)[C@H](C)N[P@@](=O)(OC[C@H]1O[C@@H](n2ccc(=O)[nH]c2=O)[C@](C)(F)[C@@H]1O)Oc1ccccc1 | 310 pmol·h/g | 320 pmol·h/mL | >48 | 2080 nM | – | – |
| C[C@@H](N[P@](=O)(OC[C@H]1O[C@@H](n2ccc(=O)[nH]c2=O)[C@](C)(Cl)[C@@H]1O)Oc1ccccc1)C(=O)OCc1ccccc1 | 6900 pmol·h/g | 1700 pmol·h/mL | >122 | 819 nM | – | – |
| CCOC(=O)[C@H](C)N[P@](=O)(OC[C@H]1O[C@@H](n2ccc(=O)[nH]c2=O)[C@](C)(Cl)[C@@H]1O)Oc1ccccc1 | 400 pmol·h/g | 1100 pmol·h/mL | >389 | 257 nM | – | – |
| CCOC(=O)NCC(C)(C)C(=O)SCCO[P@@](=O)(NCc1ccccc1)OC[C@H]1O[C@@H](n2ccc(=O)[nH]c2=O)[C@](C)(Cl)[C@@H]1O | – | – | >86 | 1160 nM | – | – |
| CC(C)OC(=O)[C@@H](C)N[P@@]1(=O)OC[C@H]2O[C@@H](n3ccc(=O)[nH]c3=O)[C@](C)(Cl)[C@@H]2O1 | 2400 pmol·h/g | 770 pmol·h/mL | >3 | 31800 nM | – | – |
| CC(C)C[C@H](N[P@@](=O)(OC[C@H]1O[C@@H](n2ccc(=O)[nH]c2=O)[C@](C)(Cl)[C@@H]1O)Oc1ccccc1)C(=O)OC(C)C | – | – | >8 | 12600 nM | – | – |
| CC(C)OC(=O)[C@H](C)N[P@@]1(=O)OC[C@H]2O[C@@H](n3ccc(=O)[nH]c3=O)[C@](C)(Cl)[C@@H]2O1 | 520 pmol·h/g | 1100 pmol·h/mL | >25 | 4020 nM | – | – |
| CC(C)(CO)C(=O)SCCOP1(=O)OC[C@H]2O[C@@H](n3ccc(=O)[nH]c3=O)[C@](C)(Cl)[C@@H]2O1 (single isomer, unassigned) | 5000 pmol·h/g | 1300 pmol·h/mL | >403 | 248 nM | – | – |
| CCOC(=O)[C@@H](C)N[P@](=O)(OC[C@H]1O[C@@H](n2ccc(=O)[nH]c2=O)[C@](C)(Cl)[C@@H]1O)Oc1ccccc1 | – | – | >39 | 2550 nM | – | – |
| CC(C)(CO)C(=O)SCCO[P@@]1(=O)OC[C@H]2O[C@@H](n3ccc(=O)[nH]c3=O)[C@](C)(Cl)[C@@H]2O1 | 3600 pmol·h/g | 710 pmol·h/mL | >240 | 417 nM | – | – |
| CCOC(=O)NCC(C)(C)C(=O)SCCOP1(=O)OC[C@H]2O[C@@H](n3ccc(=O)[nH]c3=O)[C@](C)(Cl)[C@@H]2O1 (single isomer, unassigned; 27b) | 3300 pmol·h/g | – | >1370 | 73 nM | – | – |
| CC(C)OC(=O)[C@@H](N[P@@](=O)(OC[C@H]1O[C@@H](n2ccc(=O)[nH]c2=O)[C@](C)(Cl)[C@@H]1O)Oc1ccccc1)C(C)C | – | – | >1 | > 100000 nM | – | – |

| SMILES | AUC/dose (Liver) | AUC/dose (Plasma) | Ratio CC50/EC50 [1] | EC50 (Hepatitis C virus) | IC50 [2] | CC50 [3] |
| --- | --- | --- | --- | --- | --- | --- |
| C[C@@H](N[P@@](=O)(OC[C@H]1O[C@@H](n2ccc(=O)[nH]c2=O)[C@](C)(Cl)[C@@H]1O)Oc1ccccc1)C(=O)OCc1ccccc1 | 5600 pmol·h/g | 1400 pmol·h/mL | >23 | 4280 nM | – | – |
| C[C@@]1(O)[C@H](O)[C@@H](COP(=O)(O)OP(=O)(O)OP(=O)(O)O)O[C@H]1n1ccc(=O)[nH]c1=O | – | – | – | – | 81 nM | – |
| CCOC(=O)NCC(C)(C)C(=O)SCCOP1(=O)OC[C@H]2O[C@@H](n3ccc(=O)[nH]c3=O)[C@](C)(Cl)[C@@H]2O1 (single isomer, unassigned; 27a) | – | – | >285 | 351 nM | – | – |
| CCOC(=O)[C@H](CC(C)C)N[P@](=O)(OC[C@H]1O[C@@H](n2ccc(=O)[nH]c2=O)[C@](C)(Cl)[C@@H]1O)Oc1ccccc1 | 270 pmol·h/g | 2100 pmol·h/mL | >344 | 291 nM | – | – |
| CC(C)OC(=O)[C@@H](N[P@](=O)(OC[C@H]1O[C@@H](n2ccc(=O)[nH]c2=O)[C@](C)(Cl)[C@@H]1O)Oc1ccccc1)C(C)C | – | – | >1 | > 100000 nM | – | – |
| CC(C)(CO)C(=O)SCCO[P@](=O)(NCc1ccccc1)OC[C@H]1O[C@@H](n2ccc(=O)[nH]c2=O)[C@](C)(Cl)[C@@H]1O | 96 pmol·h/g | 590 pmol·h/mL | >28 | 3610 nM | – | – |
| C[C@@]1(O)[C@H](O)[C@@H](CO)O[C@H]1n1ccc(=O)[nH]c1=O | – | – | – | 30000 nM | – | > 100000 nM |
| CCOC(=O)[C@@H](CC(C)C)N[P@@](=O)(OC[C@H]1O[C@@H](n2ccc(=O)[nH]c2=O)[C@](C)(Cl)[C@@H]1O)Oc1ccccc1 | – | – | >3 | 37400 nM | – | – |
| CC(C)(CO)C(=O)SCCO[P@@](=O)(NCc1ccccc1)OC[C@H]1O[C@@H](n2ccc(=O)[nH]c2=O)[C@](C)(Cl)[C@@H]1O | 150 pmol·h/g | 930 pmol·h/mL | >25 | 3990 nM | – | – |
| CC(C)OC(=O)[C@@H](C)NP(=O)(N[C@H](C)C(=O)OC(C)C)OC[C@H]1O[C@@H](n2ccc(=O)[nH]c2=O)[C@](C)(Cl)[C@@H]1O | 490 pmol·h/g | 210 pmol·h/mL | >1 | > 100000 nM | – | – |
| CCCCOC(=O)[C@@H](C)N[P@](=O)(OC[C@H]1O[C@@H](n2ccc(=O)[nH]c2=O)[C@](C)(Cl)[C@@H]1O)Oc1ccccc1 | 7200 pmol·h/g | 1700 pmol·h/mL | >189 | 528 nM | – | – |
| CC(C)OC(=O)[C@H](C)NP(=O)(N[C@@H](C)C(=O)OC(C)C)OC[C@H]1O[C@@H](n2ccc(=O)[nH]c2=O)[C@](C)(Cl)[C@@H]1O | – | – | >8 | 12000 nM | – | – |
| CCOC(=O)[C@H](C)N[P@@](=O)(OC[C@H]1O[C@@H](n2ccc(=O)[nH]c2=O)[C@](C)(Cl)[C@@H]1O)Oc1ccccc1 | 840 pmol·h/g | 1100 pmol·h/mL | >118 | 845 nM | – | – |
| CC(C)OC(=O)[C@@H](C)N[P@](=O)(OC[C@H]1O[C@@H](n2ccc(=O)[nH]c2=O)[C@](C)(Cl)[C@@H]1O)Oc1ccccc1 | 3750 pmol·h/g | 1050 pmol·h/mL | >10 | 9600 nM | – | – |
| CC(C)OC(=O)[C@H](C)N[P@]1(=O)OC[C@H]2O[C@@H](n3ccc(=O)[nH]c3=O)[C@](C)(Cl)[C@@H]2O1 | 21 pmol·h/g | 570 pmol·h/mL | >197 | 508 nM | – | – |
| CC(C)OC(=O)[C@H](C)N[P@@](=O)(OC[C@H]1O[C@@H](n2ccc(=O)[nH]c2=O)[C@](C)(Cl)[C@@H]1O)Oc1ccccc1 | 840 pmol·h/g | 970 pmol·h/mL | >105 | 953 nM | – | – |
| CCCCOC(=O)[C@@H](C)N[P@@](=O)(OC[C@H]1O[C@@H](n2ccc(=O)[nH]c2=O)[C@](C)(Cl)[C@@H]1O)Oc1ccccc1 | 8400 pmol·h/g | 1700 pmol·h/mL | >46 | 2180 nM | – | – |
| C[C@H](N[P@](=O)(OC[C@H]1O[C@@H](n2ccc(=O)[nH]c2=O)[C@](C)(Cl)[C@@H]1O)Oc1ccccc1)C(=O)OCc1ccccc1 | 850 pmol·h/g | 2500 pmol·h/mL | >1408 | 71 nM | – | – |
| CCOC(=O)[C@@H](CC(C)C)N[P@](=O)(OC[C@H]1O[C@@H](n2ccc(=O)[nH]c2=O)[C@](C)(Cl)[C@@H]1O)Oc1ccccc1 | – | – | >1 | > 100000 nM | – | – |
